Laboratory results published in paper PMC3572763 (Molecular pharmaceutics, 2013).
Read-outs that look alike come from different tables or passages of the source.

What was measured:
[1] = Chemical stability in pH buffers; assay type: physicochemical; conditions: for T1/2 −pH 6.0: pH 6.0 buffer; for T1/2 −pH 6.0 / T1/2 pH 7.4: value given in h; for T1/2 pH 7.4: pH 7.4 buffer
rat jejunum = test: Single-pass intestinal; assay type: in vivo; conditions: rat jejunal perfusion
PEPT1 [2] = biological target: T1, PEPT1 (Homo sapiens, UniProt P46059); test: [3H]Gly-Sar uptake inhibition in Caco-2 cells; assay type: cell-based
T1 sequence (P46059 1-708): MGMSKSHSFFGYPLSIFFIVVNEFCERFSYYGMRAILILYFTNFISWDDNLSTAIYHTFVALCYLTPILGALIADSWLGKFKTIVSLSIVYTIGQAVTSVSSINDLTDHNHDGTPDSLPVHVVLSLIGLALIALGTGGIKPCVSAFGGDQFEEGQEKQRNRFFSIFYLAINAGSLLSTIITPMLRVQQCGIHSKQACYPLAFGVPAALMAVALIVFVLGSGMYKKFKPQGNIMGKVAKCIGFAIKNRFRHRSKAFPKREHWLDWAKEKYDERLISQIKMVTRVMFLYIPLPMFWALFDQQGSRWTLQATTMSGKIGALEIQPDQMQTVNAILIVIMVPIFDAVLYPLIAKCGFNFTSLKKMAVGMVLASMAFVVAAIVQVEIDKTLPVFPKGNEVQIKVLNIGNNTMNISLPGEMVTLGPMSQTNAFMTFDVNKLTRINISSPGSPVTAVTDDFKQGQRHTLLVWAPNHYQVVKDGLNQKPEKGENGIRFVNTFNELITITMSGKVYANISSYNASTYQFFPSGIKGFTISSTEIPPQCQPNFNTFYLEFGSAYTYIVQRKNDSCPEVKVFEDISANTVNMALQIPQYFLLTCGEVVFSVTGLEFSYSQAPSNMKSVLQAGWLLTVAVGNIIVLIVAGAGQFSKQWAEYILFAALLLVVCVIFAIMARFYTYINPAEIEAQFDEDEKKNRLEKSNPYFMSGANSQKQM
Outline: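 Caco-2 cells seeded at 5.0 × 10^4/well and grown 10 days. Washed and preincubated 15 min in pH 6.0 MES uptake buffer, then exposed 30 min at 37°C to 10 μM Gly-Sar (~1% [3H]) plus test compound 0.05–5 mM. Cells washed with ice-cold PBS, lysed in MeOH/water 1:1, counted by scintillation; IC50 by nonlinear fit; mean ± SEM, n = 3.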

[3] = system: H1N1 NWS/33 strain of influenza; conditions: cited from earlier work
PEPT1 [4] = biological target: T1, PEPT1; test: Direct uptake in PEPT1 over-expressing HeLa cells; assay type: cell-based; conditions: 1 mM
Type B strains = conditions: tissue culture; cited from earlier work
[5] = mice; for AUC24hr / Cmax / Tmax hrs: GOCarb measured in plasma; for oral bioavailability: 10 mg/kg oral gavage relative to 1 mg/kg IV
Caco-2 monolayers = test: Caco-2 cell monolayers permeability; assay type: in vitro ADME, human; conditions: A to B
[6] = cited from earlier work
[7] = system: human lysosomal neuraminidase; conditions: cited from earlier work
Type A strains = conditions: tissue culture; cited from earlier work
[8] = from literature, cited from earlier work
[9] = literature; cited from earlier work

CCOC(=O)C1=C[C@@H](OC(CC)CC)[C@H](NC(C)=O)[C@@H](NC(=N)N)C1 [GOC ethyl ester]
T1/2 −pH 6.0 [1]: >20h
T1/2 pH 7.4 [1]: >20h

CCC(CC)O[C@@H]1C=C(C(=O)O)C[C@H](NC(=N)N)[C@H]1NC(C)=O [GOCarb, 4-Guanidine oseltamivir carboxylate]
jejunal permeability (rat jejunum): very low permeability
jejunal permeability (rat jejunum; listed as parent drug): essentially zero permeability
competition with [3H]Gly-Sar (PEPT1 [2]): little competition
IC50 ([3]; H1N1 NWS/33 strain of influenza): 900 pM
approximate EC50 ([3]; versus the A/NWS/33 virus, dashed line in Figure 8): ~5 ng/mL
uptake into transfected or non-transfected cells (PEPT1 [4]): virtually no uptake
hydrolysis in buffers ([1]; all pHs, up to 20 hours): limited hydrolysis
T1/2 −pH 6.0 [1]: >20h
T1/2 pH 7.4 [1]: >20h
fold more potent than OC (Type B strains): ~13 fold
AUC24hr ([5]; 1 mg/kg IV): 487 ± 206 ng·h/mL
AUC24hr ([5]; 10 mg/kg po-fasted): 278 ± 52 ng·h/mL
Cmax ([5]; 10 mg/kg po-fasted): 50.9 ± 35.8 ng/mL
Tmax hrs ([5]; 10 mg/kg po-fasted): 1.3 ± 0.6 h
AUC24hr ([5]; 10 mg/kg po-fed): 291 ± 87 ng·h/mL
Cmax ([5]; 10 mg/kg po-fed): 65.4 ± 26.8 ng/mL
Tmax hrs ([5]; 10 mg/kg po-fed): 3.0 ± 1.2 h
oral bioavailability ([5]; fasted): approximately 5%
oral bioavailability ([5]; fed): approximately 5%
permeability across Caco-2 monolayers (Caco-2 monolayers): negligible permeability
intestinal permeability ([6]; in rats): < 5%
oral bioavailability ([6]; species not stated in abstract): 4%
fold more potent in inhibiting human lysosomal neuraminidase as compared to OC [7]: ~ 10 fold
fold more potent than OC (Type A strains): approximately 100 fold

CC(C)[C@H](N)C(=O)OCCOCn1cnc2c(=O)[nH]c(N)nc21 [Valacyclovir]
T1/2 −pH 6.0 ([8]; pH 6.0): ND^b 69.7 h^c
T1/2 pH 7.4 ([8]; pH 7.4): ND^b >8 h^c
bioavailability in humans [9]: up to 80%
